# Screening results: PubChem BioAssay, several laboratories
# CHOP UPR activ – activators of apoptotic arm of unfolded protein response (CHOP). CHO-CHOP luciferase reporter, UPR activation, luminescence; percent of tunicamycin response over DMSO baseline. 0.34% of 330,000 active. activation, % at 10 µM. AID 449763;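 active = at 10 µM dose, activation of 40% or more, normalized to positive control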;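 note: 100% = tunicamycin at 10 µg/mL and 0% = DMSO alone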
#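 System: CHO CHOP reporter cells. Amount: 500 cells per well. Buffer or medium: F12 medium, 10% FBS. Compound dosing: one dose, 10 µM in 0.5% DMSO. Incubation: 6 h compound exposure at 37 °C after overnight seeding. Technique: Steady-Glo luciferase luminescence. Benchmarks: tunicamycin and DMSO controls.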
# CHOP inhibitor – inhibitors of CHOP induction in ER stress response | CHO-K1 CHOP-promoter luciferase, tunicamycin-induced, 15-18 h | inhibition, % at 10 µM | 3.8% of 220,000 active;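 active = compounds that reduced the stress-induced luciferase reporter signal by more than about 70% of percent inhibition, limit read from the data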;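 note: 0% = tunicamycin plus vehicle and 100% = wells without tunicamycin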
# T cruzi inh – T. cruzi replication inhibition; T. cruzi beta-gal in NIH3T3, luminescence, 90 h; inhibition, % (test concentration not listed); 1.4% of 300,000 active; AID 1885;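 active = mean inhibition across valid replicates above about 55%, limit read from the data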;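 note: signal also drops with host cell toxicity which is not excluded here; 0% = plate median of DMSO wells and 100% = zero luminescence signal; higher percent means less beta-gal luminescence so fewer parasites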
#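 Assay system: NIH/3T3 fibroblasts plus reporter T. cruzi. Amount: NIH/3T3 cells, 5,000 per well. Buffer or medium: DMEM, 2% fetal bovine serum. Doses: compound pinned at 50 nL/well, DMSO. Schedule: ≥90 h infection period, 3 h prior cell attachment. Signal: luminescent β-galactosidase signal after 60 min lysis. Read-out: parasite load inhibition, %.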
# L major viab – inhibitors of Leishmania major promastigote growth | Leishmania major promastigotes, resazurin fluorescence viability | inhibition, % at 10 µM | 9% of 200,000 active | AID 1063; in the data active = inhibition above about 50%;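 note: promastigotes grown with compound for 44 hours at 28 °C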
# Dynein cargo inh – blocks dynein driven cargo transport along microtubules | 3617.4 mouse cells, GR-EGFP nuclear translocation imaging; test concentration mostly 20 µM; stimulated with dexamethasone, 1 µM; active compounds read low | z-score, hits read low | 0.47% of 220,000 active | AID 1381;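 active = plate z-score of nuclear minus cytoplasmic receptor signal below a set negative limit, without overly bright fluorescence or cell loss, cut at about -3.5 in these data, passing the limit was not always enough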;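 note: z-score of nuclear minus cytoplasmic ring GR-EGFP intensity difference per well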
#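 Buffer or medium – tet-free medium with charcoal-stripped serum · Signal – automated 10x imaging of fixed Hoechst-stained cells · Also added – dexamethasone agonist, 1.0 µM final, for 30 min · Incubation – induction 48 h, compound 1 h, agonist 30 min · Read-out – GR-EGFP nuclear translocation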
# XBP1 UPR activ – activators of adaptive arm of unfolded protein response (XBP1) | CHO-XBP1 luciferase reporter, IRE1-XBP1 UPR activation, luminescence; percent of tunicamycin response, DMSO as zero | activation, % at 20 µM | 0.33% of 330,000 active;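 active = versus positive control, 20 µM dose yields 30% or more activation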;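 note: 100% = tunicamycin at 10 µg/mL and 0% = DMSO only wells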
#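 Assay system: IRE1-XBP1 luciferase reporter CHO line. Input: 1000 cells/well. Buffer or medium: F12 with 10% serum. Doses: 20 µM, 1% DMSO. Times: overnight seeding at 37 °C, 6 h compound treatment at 37 °C. Technique: Steady-Glo luciferase glow luminescence, 10 min after reagent addition.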
# Active calls of the source: *; nt = no result shown. The sample as a whole holds a higher share of hits than the screen did.
SMILES,CHOP UPR activ,CHOP inhibitor,T cruzi inh,L major viab,Dynein cargo inh,XBP1 UPR activ
O=C(C[n+]1cc(-c2ccc(F)cc2)n2c1CCC2)Nc1nc(-c2ccccc2)cs1,-2,3,2,81*,0.56,-1
O=S(=O)(NC1CCN(Cc2ccccc2)CC1)c1ccc2ccccc2c1,3,39,11,89*,0.5,2
Fc1cccc(NCCc2c[nH]c3ccccc23)n1,1,nt,-5,nt,nt,1
CCOC(=O)c1ccccc1NC(=O)c1cccc(F)c1,-3,74*,5,-2,-0.11,2
NC(=O)c1ccc2c(=O)n3c(-c4cc(Cl)c(N)c(Cl)c4)csc3nc2c1,-2,88*,-11,nt,-0.15,1
CSC1=N/C(=C\c2cccc(F)c2)C(=O)S1,-1,47,-7,-4,-0.92,0
COc1cc(/C=C/c2c([N+](=O)[O-])c(=O)n(C)c(=O)n2C)cc(OC)c1OC,0,5,-18,79*,0.44,-2
Cc1ncoc1C(=O)N1CCCC(N2CCN(c3cccc(C(F)(F)F)c3)CC2)C1 (stereo not drawn),2,nt,5,nt,nt,-4
CCc1cccc2c(C(=O)COC(=O)/C=C/c3ccc(O)c(OC)c3)c[nH]c12,3,28,0,99*,0.34,2
CCc1ccc2[nH]c(=O)c(CN(CCCN3CCOCC3)C(=O)Nc3cccc(Cl)c3)cc2c1,2,58,36,84*,1.6,1
CC(=O)OC1COC(N2CCc3cc(Br)c([N+](=O)[O-])cc32)C(OC(C)=O)C1OC(C)=O (stereo not drawn),-1,89*,-4,3,-0.88,-1
O=C(c1cccc([N+](=O)[O-])c1)N1CCCC(C(=O)N2CCc3ccccc3C2)C1 (stereo not drawn),1,nt,-2,nt,nt,-5
CN1C2=C(C(=O)CC(C)(C)C2)C(c2cccs2)C2=C1CC(C)(C)CC2=O,0,nt,10,nt,nt,2
CC(C)CNS(=O)(=O)c1ccc(S(=O)(=O)N2CCCN(Cc3ccccc3)C2)cc1,0,37,18,-1,-0.47,-1
CC(=O)c1ccc(NC(=S)N2CCN(S(=O)(=O)c3ccc(F)cc3)CC2)cc1,0,nt,8,nt,nt,-3
CCc1ccc2c(c1)C(c1ccc(N3CCOCC3)cc1)=NNC(c1ccncc1)=N2,-1,16,59*,57*,0.33,0
O=C(COC(=O)c1c2c(nc3ccccc13)CCCCC2)c1ccc(Cl)s1,4,47,15,62*,-0.67,1
C/C(=N\NC(=O)c1cccc(S(=O)(=O)N2CCCCC2)c1)c1ccc(C)o1,1,12,nt,82*,-0.026,-1
CCOC(=O)C1(CCCc2ccccc2)CCN(C2CCSCC2)CC1,nt,39,10,85*,-1.4,nt
O=C(Cc1ccccn1)c1ccc(Cl)cc1,6,nt,-12,nt,nt,3
Cc1ccc(N(C)C(=O)N2CCN(S(=O)(=O)c3ccc(C)c(C)c3)CC2)cc1,1,73*,1,5,-0.32,0
CCn1nc(NS(=O)(=O)c2ccc([N+](=O)[O-])cc2)c2cc3ccccc3nc21,0,nt,-26,nt,nt,-4
COC(=O)c1sc(NC(=O)CCCn2nc([N+](=O)[O-])cc2C)c(C(=O)OC)c1C,2,-14,32,49,-0.6,1
Cc1cccc(-c2cc(C(=O)Nc3sc(C)c(C)c3C(N)=O)c3ccccc3n2)c1,-1,21,29,-1,1.7,6
CCC1CCc2c(sc(NC(=O)c3cccnc3)c2C(N)=O)C1 (stereo not drawn),4,20,20,5,-0.35,15
CC(=O)Oc1ccc(N(C(C)=O)S(=O)(=O)c2cccs2)c2ccccc12,11,-48,-5,100*,-1.9,3
CCc1cccc(C)c1NC(=O)CN1CCN(S(=O)(=O)c2ccc(C(C)(C)C)cc2)CC1,0,nt,13,nt,nt,0
Cc1ccc(C(=O)NNC(=S)NC(=O)c2ccc(Cl)cc2)cc1,1,94*,-6,64*,-0.25,12
Cc1cc(N2CCOCC2)nc2ccc(NC(=O)CCC(=O)N3CCN(c4cccc(C(F)(F)F)c4)CC3)cc12,4,nt,24,nt,nt,9
CCN(CC1CCCO1)C(=O)C1CCN(C2CCN(Cc3ccccc3C)CC2)CC1 (stereo not drawn),-2,nt,11,nt,nt,-3
